Calls of active or inactive are those of the source. No cut-off for these calls is given here. Square brackets hold non-standard residues; d marks the D form. Peptide text beside a SMILES is read from it. * marks the point of attachment. X1 = CC[C@H](C)[C@@H](OC(=O)/C=C/c1ccccc1)C(=O)*; dNMeF = CN[C@H](Cc1ccccc1)C(=O)O; NMeL = CN[C@@H](CC(C)C)C(=O)O

This is an account of results in ChEMBL document CHEMBL4138319, “Discovery, Synthesis, Pharmacological Profiling, and Biological Characterization of Brintonamides A-E, Novel Dual Protease and GPCR Modulators from a Marine Cyanobacterium” (J Med Chem, 2018).

Data set [1] concerns MDA-MB-231. The experiment in a line: Antiproliferative activity against siCCR10 knockdown human MDA-MB-231 cells after 48 hrs by MTT assay. Format: functional. Summed up:
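MDA-MB-231 cells are incubated with 50 nM CCR10 siRNA, which gives 60% knockdown confirmed by RT-qPCR. Proliferation is compared with negative-control siRNA, mean ± SD, n = 3.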

For a further data set, the target named is T1, Chymase (Homo sapiens, UniProt P23946).
T1 sequence (P23946 whole entry): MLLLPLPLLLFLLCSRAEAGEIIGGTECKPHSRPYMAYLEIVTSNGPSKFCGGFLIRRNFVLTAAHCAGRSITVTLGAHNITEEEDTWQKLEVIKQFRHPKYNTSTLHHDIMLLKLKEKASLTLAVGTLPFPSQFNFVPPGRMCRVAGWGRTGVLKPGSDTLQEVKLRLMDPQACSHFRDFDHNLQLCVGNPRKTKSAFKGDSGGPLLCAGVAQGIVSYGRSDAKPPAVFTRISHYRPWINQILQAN
The experiment in a line: Inhibition of chymase (unknown origin) by fluorescence assay. Summed up:
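Activity followed as a time course of rising fluorescence from a fluorescently labelled peptide substrate. The initial linear slope (signal/min) was used.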

Data set [2] concerns the target T2, Kallikrein-7 (Homo sapiens, UniProt P49862). Put plainly: Inhibition of kallikrein 7 (unknown origin) using fluorescently labeled peptide substrate by fluorescence assay. Summed up:
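KLK7 follow-up: 10-dose titrations, 3-fold serial dilution from 100 μM, in duplicate, with gabexate mesylate as positive control. Fluorescence from the labeled peptide substrate is monitored over time, and the initial linear slope (signal/min) is used to derive IC50.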

Data set [3] deals with T3, Atypical chemokine receptor 3 (Homo sapiens, UniProt P25106). The experiment in a line: Agonist activity at human CXCR7 expressed in CHOK1 cells assessed as induction of beta-arrestin recruitment at 20 uM by chemiluminescence method. Format: functional, cell-based.
The target in data set [4] is T2, Kallikrein-7. The experiment in a line: Inhibition of kallikrein 7-mediated Dsg-2 shedding in human MDA-MB-468 cells at 0.01 to 10 uM incubated for 48 hrs by ELISA. The class given is cell-based.
Data set [5] has as its target Somatostatin receptor type 3 (Homo sapiens, UniProt P32745). The experiment in a line: Antagonist activity at human SSTR3 expressed in HEK293 cells assessed as [Tyr1]-somatostatin 14-induced beta-arrestin recruitment pre-incubated for 30 mins before [Tyr1]-somatostatin 14 stimulation for 90 or 180 mins by chemiluminescence method. Format: functional, cell-based. Summed up: (§1)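 PathHunter β-arrestin complementation assay, antagonist mode. Cells co-express ProLink-tagged GPCR and enzyme-acceptor-tagged β-arrestin and are pre-incubated with sample for 30 min at 37 °C or room temperature. Dose-response: 10 points, 3-fold dilutions from 20 μM, in duplicate.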
Background: Activated receptors often draw arrestin, which recruitment assays turn into a signal.

Data set [6] concerns the target T4, Oxytocin receptor (Homo sapiens) (UniProt P30559).
T4 sequence (whole entry): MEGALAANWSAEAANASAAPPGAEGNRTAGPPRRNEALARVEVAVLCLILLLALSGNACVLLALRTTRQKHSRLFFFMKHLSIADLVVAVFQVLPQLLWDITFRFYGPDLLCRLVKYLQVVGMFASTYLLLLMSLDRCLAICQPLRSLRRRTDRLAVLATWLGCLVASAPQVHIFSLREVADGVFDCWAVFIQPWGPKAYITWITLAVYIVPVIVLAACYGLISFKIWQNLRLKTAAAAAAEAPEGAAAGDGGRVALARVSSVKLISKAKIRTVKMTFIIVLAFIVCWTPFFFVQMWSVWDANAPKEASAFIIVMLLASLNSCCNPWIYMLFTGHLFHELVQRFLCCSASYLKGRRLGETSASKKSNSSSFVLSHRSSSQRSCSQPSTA
Put plainly: Antagonist activity at human OXTR expressed in CHOK1 cells assessed as oxytocin-induced beta-arrestin recruitment at 10 uM pre-incubated for 30 mins before oxytocin stimulation for 90 or 180 mins by chemiluminescence method. Details: scale not given: the % may be the effect or the level left. The class given is functional, cell-based.

For data set [7], the target named is T5, C-C chemokine receptor type 10 (Homo sapiens) (UniProt P46092).
T5 sequence (whole entry): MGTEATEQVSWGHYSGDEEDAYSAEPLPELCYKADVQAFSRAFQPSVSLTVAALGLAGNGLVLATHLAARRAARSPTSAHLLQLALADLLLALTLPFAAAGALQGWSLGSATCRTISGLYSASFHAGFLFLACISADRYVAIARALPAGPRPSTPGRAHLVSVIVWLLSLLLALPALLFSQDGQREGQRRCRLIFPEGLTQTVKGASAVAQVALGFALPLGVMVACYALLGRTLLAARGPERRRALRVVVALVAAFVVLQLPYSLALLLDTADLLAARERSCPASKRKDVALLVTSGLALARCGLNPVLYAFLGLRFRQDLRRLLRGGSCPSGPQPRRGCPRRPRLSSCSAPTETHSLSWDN
Put plainly: Antagonist activity at CCR10 in human MDA-MB-231 cells assessed as inhibition of CCL27-induced proliferation preincubated for 2 hrs followed by CCL27 addition measured after 48 hrs by MTT assay. Format: functional, cell-based. In outline: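 MDA-MB-231 cells are seeded at 10,000/well in serum-free DMEM for 24 h, then pretreated with compound for 2 h. CCL27 is added at 1 μg/mL final for 48 h. Viability is measured by MTT and compared with solvent control, mean ± SD, n = 3.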
A general note: Tetrazolium dyes change colour on reduction, which living cells bring about.

Another data set concerns MDA-MB-468. Put plainly: Antimigratory activity against human MDA-MB-468 cells at 0.1 to 10 uM after 48 hrs. Format: functional, cell-based. Summed up: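 Transwell migration through an 8 μm pore membrane. 5000 MDA-MB-468 cells in DMEM with 10% FBS are treated with graded compound concentrations or solvent on both sides for 48 h at 37 °C. Migrated cells are stained with crystal violet and counted. Run in triplicate.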

Data set [8] concerns MDA-MB-231. Put plainly: Toxicity in human MDA-MB-231 cells assessed as inhibition of proliferation after 48 hrs by MTT assay. The class given is cell-based. The note with it: mda-mb-231, 48 h. Summed up: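 MDA-MB-231 cells are grown in DMEM with 10% FBS and seeded at 10,000 cells/well for 24 h. Cells are then exposed to graded compound concentrations or DMSO for 48 h. Viability is measured by MTT.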

The target in data set [9] is T3, Atypical chemokine receptor 3. Put plainly: Agonist activity at human CXCR7 expressed in CHOK1 cells assessed as induction of beta-arrestin recruitment at 10 uM by chemiluminescence method. Format: functional, cell-based.
Another data set deals with T6, Substance-K receptor (Homo sapiens, UniProt P21452).
T6 sequence (P21452 whole entry): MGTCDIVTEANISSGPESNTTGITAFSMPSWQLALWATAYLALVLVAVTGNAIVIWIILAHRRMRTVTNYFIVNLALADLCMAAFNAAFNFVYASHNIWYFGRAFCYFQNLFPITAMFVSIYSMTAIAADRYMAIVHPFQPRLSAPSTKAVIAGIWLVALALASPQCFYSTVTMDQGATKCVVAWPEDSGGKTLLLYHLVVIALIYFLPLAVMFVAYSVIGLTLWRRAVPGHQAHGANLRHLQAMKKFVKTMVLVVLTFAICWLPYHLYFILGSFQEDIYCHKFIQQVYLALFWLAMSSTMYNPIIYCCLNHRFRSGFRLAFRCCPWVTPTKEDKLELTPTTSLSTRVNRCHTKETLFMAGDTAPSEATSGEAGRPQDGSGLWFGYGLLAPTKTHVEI
The experiment in a line: Antagonist activity at human TACR2 expressed in CHOK1 cells assessed as substance P-induced beta-arrestin recruitment pre-incubated for 30 mins before substance P stimulation for 90 or 180 mins by chemiluminescence method. The class given is functional, cell-based. In outline:
as §1

T2 sequence (P49862 30-253 limits assumed): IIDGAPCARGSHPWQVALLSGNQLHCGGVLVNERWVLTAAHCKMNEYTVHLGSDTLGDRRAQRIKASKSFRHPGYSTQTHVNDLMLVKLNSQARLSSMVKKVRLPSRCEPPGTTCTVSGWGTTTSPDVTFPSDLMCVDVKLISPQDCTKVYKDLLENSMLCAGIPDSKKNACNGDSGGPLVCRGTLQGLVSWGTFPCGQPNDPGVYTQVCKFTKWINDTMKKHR
T3 sequence (P25106 whole entry): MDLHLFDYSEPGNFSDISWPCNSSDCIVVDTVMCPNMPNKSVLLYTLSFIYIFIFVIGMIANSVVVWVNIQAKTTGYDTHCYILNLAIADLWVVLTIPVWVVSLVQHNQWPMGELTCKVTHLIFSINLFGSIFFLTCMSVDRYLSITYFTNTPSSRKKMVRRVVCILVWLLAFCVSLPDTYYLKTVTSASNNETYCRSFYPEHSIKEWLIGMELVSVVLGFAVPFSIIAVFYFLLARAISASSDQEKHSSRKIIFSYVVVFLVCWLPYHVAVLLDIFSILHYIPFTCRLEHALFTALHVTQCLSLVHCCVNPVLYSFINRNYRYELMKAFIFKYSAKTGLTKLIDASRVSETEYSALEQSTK
Chain of Somatostatin receptor type 3 (P32745 whole entry): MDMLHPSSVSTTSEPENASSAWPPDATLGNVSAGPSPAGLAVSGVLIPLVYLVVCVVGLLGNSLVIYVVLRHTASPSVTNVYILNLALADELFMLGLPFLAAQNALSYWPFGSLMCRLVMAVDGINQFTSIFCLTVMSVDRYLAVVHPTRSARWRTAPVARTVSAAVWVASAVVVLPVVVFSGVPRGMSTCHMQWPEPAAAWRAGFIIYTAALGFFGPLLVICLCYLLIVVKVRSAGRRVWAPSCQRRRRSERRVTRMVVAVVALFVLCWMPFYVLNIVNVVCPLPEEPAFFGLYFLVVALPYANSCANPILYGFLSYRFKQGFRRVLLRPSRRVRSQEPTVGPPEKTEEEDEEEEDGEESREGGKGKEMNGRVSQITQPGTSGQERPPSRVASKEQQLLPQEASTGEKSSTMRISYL

What is called IC50 is the midpoint of a concentration-inhibition curve. In the case of `CC[C@H](C)[C@@H](OC(=O)/C=C/c1ccccc1)C(=O)N1CCC[C@H]1C(=O)NCC(=O)N(C)[C@@H](CC(C)C)C(=O)N[C@@H](C)C(=O)N(C)[C@H](Cc1ccccc1)C(=O)N1CCC[C@H]1C(=O)OC` (X1-PG[NMeL]A[dNMeF]P-OMe), the Activity in the data set on MDA-MB-231 [1] was 10%; in [3], 91%; in data set [6], 76%; with MDA-MB-231 [8], “Non-Toxic”; in data set [9] it was 86%. Besides, the concentration for half-maximal inhibition (IC50) at Chymase was 23.2 µM; in data set [5], 3.12 µM; on Substance-K receptor, 1.79 µM. Also, the inhibition entry at Kallikrein-7 [2] was “Active”. For the same molecule, the inhibition result on Kallikrein-7 [4] was “inactive”. Besides, the inhibition result in [7] was “Dose-dependent effect”. The result in the data set with MDA-MB-468 was Active.
